Laboratory results reported in ChEMBL document CHEMBL2434926, “New di(hetero)arylethers and di(hetero)arylamines in the thieno[3,2-b]pyridine series: synthesis, growth inhibitory activity on human tumor cell lines and non-tumor cells, effects on cell cycle and on programmed cell death” (Eur J Med Chem, 2013).
Calls of active or inactive are those of the source. The calls are words filed in the database; no cut-off is given here.

Key:
HCT-15 = experiment: Growth inhibition of human HCT15 cells after 48 hrs by SRB assay; assay type: functional; conditions: HCT-15, 48 h
Procedure, shortened: (§1)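 Sulforhodamine B assay. MCF-7, NCI-H460, HCT15 kept in RPMI-1640 with 10% heat-inactivated FBS and 2 mM glutamine, seeded 7.5 × 10^3 cells/well. HeLa and HepG2 kept in DMEM with 10% FBS, 2 mM glutamine and penicillin/streptomycin, seeded 1.0 × 10^4 cells/well. Cultures at 37 °C, 5% CO2. GI50 is the concentration giving 50% inhibition of net growth; three independent experiments in triplicate, mean ± SD; ellipticine positive control.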

NCI-H460 [1] = experiment: Growth inhibition of human NCI-H460 cells after 48 hrs by SRB assay; assay type: functional; conditions: NCI-H460, 48 h; procedure, shortened: as §1
HepG2 = experiment: Growth inhibition of human HepG2 cells after 48 hrs by SRB assay; assay type: functional; conditions: HepG2, 48 h; procedure, shortened: as §1
[2] = Growth inhibition of PLP2 cells after 48 hrs by SRB assay; assay type: cell-based, Sus scrofa; conditions: pig
Procedure, shortened: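 Porcine liver primary cells (PLP2), established by the authors, subcultured before confluence, seeded 1.0 × 10^4 cells/well in DMEM with 10% FBS and penicillin/streptomycin. Treated 48 h with compound solutions, then sulforhodamine B read-out. GI50 is the concentration inhibiting 50% of net growth; three independent experiments in triplicate, mean ± SD; ellipticine positive control.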

HeLa = experiment: Growth inhibition of human HeLa cells after 48 hrs by SRB assay; assay type: functional; procedure, shortened: as §1
MCF7 [3] = experiment: Growth inhibition of human MCF7 cells after 48 hrs by SRB assay; assay type: functional; conditions: MCF7, 48 h; procedure, shortened: as §1
NCI-H460 [4] = experiment: Cell cycle arrest in human NCI-H460 cells assessed as accumulation at sub-G1 phase at GI50 after 24 hrs by propidium iodide staining-based flow cytometry; assay type: functional
NCI-H460 [5] = experiment: Induction of apoptosis in human NCI-H460 cells at GI50 after 48 hrs by TUNEL assay relative to DMSO-treated control; assay type: functional
Procedure, shortened: (§2)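 NCI-H460 seeded at 1 × 10^5 cells/well, grown 24 h at 37 °C, treated with compound at GI50, DMSO vehicle or medium for 24 h or 48 h. Fixed in 4% paraformaldehyde 30 min, cytospun, permeabilized with ice-cold 0.1% Triton X-100 in 0.1% sodium citrate 2 min, TUNEL reaction mix (enzyme 1:20) 1 h, DAPI counterstain. Fluorescence microscopy counting at least 500 cells per slide (about 300 in some 48 h samples). Mean ± SEM of three independent experiments; two-tailed paired t-test versus DMSO.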

NCI-H460 [6] = experiment: Induction of apoptosis in human NCI-H460 cells at GI50 after 24 hrs by TUNEL assay; assay type: functional, cell-based; procedure, shortened: as §2
[7] = Growth inhibition of human A375-C5 cells after 48 hrs by SRB assay; assay type: functional; conditions: A375-C5, 48 h
MCF7 [8] = experiment: Growth inhibition of human MCF7 cells; assay type: functional
NCI-H460 [9] = experiment: Growth inhibition of human NCI-H460 cells; assay type: functional
[10] = Growth inhibition of human A375-C5 cells; assay type: functional

GI50 (HCT-15) | GI50 (NCI-H460 [1]) | GI50 (HepG2) | GI50 (HeLa) | GI50 (MCF7 [3]) | GI50 (MCF7 [8]) | GI50 (NCI-H460 [9]) | SMILES | GI50 at 48 h [2] | Activity (NCI-H460 [4]) | Activity (NCI-H460 [5]) | Activity (NCI-H460 [6]) | GI50 [7] | GI50 [10]
86 µM | 86.8 µM | 53.2 µM | 49.4 µM | 93.3 µM | – | – | COc1ccc(Oc2ccnc3ccsc23)cc1 | 94.5 µM | – | – | – | – | –
86.7 µM | 79.5 µM | 25.8 µM | 26.4 µM | 94.4 µM | – | – | Fc1ccccc1Nc1ccnc2ccsc12 | 115 µM | – | – | – | – | –
0.39 µM | 1.04 µM | 2.7 µM | 3.14 µM | 1.56 µM | – | – | COc1cccc(Oc2ccnc3ccsc23)c1 | 26.7 µM | Active | >30% | Active | – | –
91.2 µM | 78.5 µM | 26.3 µM | 77.5 µM | 80.7 µM | – | – | Fc1ccc(Nc2ccnc3ccsc23)cc1 | 100 µM | – | – | – | – | –
– | 1 µM | 1 µM | – | 1 µM | – | – | COC(=O)c1sc2cccnc2c1Nc1ccc(OC)cc1N | – | – | – | – | 1 µM | –
0.31 µM | 0.28 µM | 5.02 µM | 0.09 µM | 0.25 µM | – | – | COc1cccc(Nc2ccnc3ccsc23)c1 | 1.94 µM | Active | >30% | Active | – | –
25.9 µM | 19.4 µM | 22.1 µM | 20.4 µM | 20.2 µM | – | – | COc1ccc(Nc2ccnc3ccsc23)cc1 | 22.7 µM | – | – | – | – | –
97.2 µM | 78 µM | 16.4 µM | 50.3 µM | 74.3 µM | – | – | Fc1ccccc1Oc1ccnc2ccsc12 | 87.2 µM | – | – | – | – | –
103 µM | 103 µM | 42.6 µM | 34.5 µM | 102 µM | – | – | Fc1cccc(Oc2ccnc3ccsc23)c1 | > 125 µM | – | – | – | – | –
– | – | – | – | – | 1 µM | 1 µM | COC(=O)c1sc2cc(Oc3cccc(OC)c3OC)cnc2c1N | – | – | – | – | – | 1 µM
5.91 µM | 5.4 µM | 18 µM | 1.4 µM | 5.88 µM | – | – | COc1ccccc1Nc1ccnc2ccsc12 | 6.56 µM | Active | >30% | Active | – | –
– | – | – | – | – | 1 µM | 1 µM | COC(=O)c1sc2cc(Oc3cccc(OC)c3)cnc2c1N | – | – | – | – | – | 1 µM
70.7 µM | 77.5 µM | 32 µM | 69.2 µM | 63.7 µM | – | – | Fc1cccc(Nc2ccnc3ccsc23)c1 | 119 µM | – | – | – | – | –
91.2 µM | 94.2 µM | 62.7 µM | 28.9 µM | 90.9 µM | – | – | COc1ccccc1Oc1ccnc2ccsc12 | > 125 µM | – | – | – | – | –
88.1 µM | 101 µM | 45.1 µM | 33.8 µM | 98.5 µM | – | – | Fc1ccc(Oc2ccnc3ccsc23)cc1 | > 125 µM | – | – | – | – | –

SMILES | GI50 (HCT-15) | GI50 (NCI-H460 [1]) | GI50 (HepG2) | GI50 (HeLa) | GI50 (MCF7 [3]) | GI50 (MCF7 [8]) | GI50 (NCI-H460 [9]) | GI50 at 48 h [2] | Activity (NCI-H460 [4]) | Activity (NCI-H460 [5]) | Activity (NCI-H460 [6]) | GI50 [7] | GI50 [10]
Cc1c2ccncc2c(C)c2c1[nH]c1ccccc12 [ELLIPTECINE] | 1.91 µM | 5.77 µM | 5.38 µM | 3.28 µM | 4.32 µM | – | – | 2.06 µM | – | – | – | – | –
